Results: the array DNA melting data of Ke et al. (doi:10.1101/2024.01.08.574731)

How the values were obtained:
[1] = melting temperature; fluorescence melt of hairpins on a sequencing array, two-state fit, raised by 9.35 °C to match UV melts; settings: sodium 0.088 M
Summary of the method: (§1)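 Melting temperature and folding enthalpy were derived from bootstrapped two-state fits. The fitted temperatures were raised by 9.35 °C to agree with UV melts, and four replicates were combined by inverse variance. The underlying data were Cy3 fluorescence images of library hairpins, with annealed Cy3 and quencher oligos, on a sequenced MiSeq flow cell in 50 mM Na-HEPES pH 8.0, 25 mM NaCl, taken in 2.5 °C steps up to 60 °C, normalised to pre-quench Cy3 and to control constructs.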

[2] = folding enthalpy; higher = less favourable; fluorescence melt of hairpins on a sequencing array, two-state fit; settings: sodium 0.088 M
Summary of the method: as §1

## GAGGCTGGAAACAGTCTC (((.(((....))).)))
[1]
  Tm: 52.6 °C
[2]
  folding enthalpy: -35.8 kcal/mol

## GAGGGAGCGAAAGCTCTC (((..(((....))))))
[1]
  Tm: 42.8 °C
[2]
  folding enthalpy: -9.38 kcal/mol

## GAGGGAGGAAACTCCCCC (.(((((....))))).)
[1]
  Tm: 41.9 °C
[2]
  folding enthalpy: -10.5 kcal/mol

## GAGGGCACGAAAGTGCTC (((..(((....))))))
[1]
  Tm: 44 °C
[2]
  folding enthalpy: -7.41 kcal/mol

## GAGGGCGAAAGCCCACTC ((((((....)))..)))
[1]
  Tm: 55.6 °C
[2]
  folding enthalpy: -10.6 kcal/mol

## GAGGGCGGAAACGCCCCC (.(((((....))))).)
[1]
  Tm: 45.8 °C
[2]
  folding enthalpy: -5.82 kcal/mol

## GAGGGGGAAACCCCTC ((((((....))))))
[1]
  Tm: 65.4 °C
[2]
  folding enthalpy: -30 kcal/mol

## GAGGGTGAAAACCCTC ((((((....))))))
[1]
  Tm: 64.2 °C
[2]
  folding enthalpy: -32.4 kcal/mol

## GAGGGTGGAAACACCCTC (((((((....)))))))
[1]
  Tm: 68.7 °C
[2]
  folding enthalpy: -35 kcal/mol

## GAGGGTGGAAACACTCTC (((.(((....))).)))
[1]
  Tm: 52.3 °C
[2]
  folding enthalpy: -29.9 kcal/mol

## GAGGGTGGAAACGCCCTC (((((.(....).)))))
[1]
  Tm: 57.6 °C
[2]
  folding enthalpy: -44.3 kcal/mol

## GAGGGTGGAAACGTCCTC ((((..(....)..))))
[1]
  Tm: 35.1 °C
[2]
  folding enthalpy: -23.9 kcal/mol

## GAGGTAGGAAACTATCTC (((.(((....))).)))
[1]
  Tm: 38.7 °C
[2]
  folding enthalpy: -26.6 kcal/mol

## GAGGTCGGAAACGATCTC (((.(((....))).)))
[1]
  Tm: 52.5 °C
[2]
  folding enthalpy: -43.8 kcal/mol

## GAGGTCGGAAACGGCTTC ((.(.((....)).).))
[1]
  Tm: 36.1 °C
[2]
  folding enthalpy: -20.5 kcal/mol

## GAGGTGAAAACCTC (((((....)))))
[1]
  Tm: 53.3 °C
[2]
  folding enthalpy: -22.7 kcal/mol

## GAGGTGCCGAAAGGCCTC (((..(((....))))))
[1]
  Tm: 37.5 °C
[2]
  folding enthalpy: -10.8 kcal/mol

## GAGGTGGCGAAAGCCCTC (((..(((....))))))
[1]
  Tm: 43.7 °C
[2]
  folding enthalpy: -14.4 kcal/mol

## GAGGTGGGAAACCATCTC (((.(((....))).)))
[1]
  Tm: 47.7 °C
[2]
  folding enthalpy: -31.3 kcal/mol

## GAGGTTGGAAACGACCTC (((((.(....).)))))
[1]
  Tm: 51.3 °C
[2]
  folding enthalpy: -34.4 kcal/mol

## GAGTAACGAAAGTTCCTC (((.(((....))).)))
[1]
  Tm: 38 °C
[2]
  folding enthalpy: -19.8 kcal/mol

## GAGTAAGAAATTACTC ((((((....))))))
[1]
  Tm: 40.1 °C
[2]
  folding enthalpy: -24.5 kcal/mol

## GAGTAAGGAAACCTACTC (((((.(....).)))))
[1]
  Tm: 33.2 °C
[2]
  folding enthalpy: -26.6 kcal/mol

## GAGTAAGGAAACTCACTC ((((.((....)).))))
[1]
  Tm: 24.8 °C
[2]
  folding enthalpy: -14.8 kcal/mol

## GAGTACGGAAACGCACTC ((((.((....)).))))
[1]
  Tm: 45.3 °C
[2]
  folding enthalpy: -31.6 kcal/mol

## GAGTACGGAAACGTATTC ((.((((....)))).))
[1]
  Tm: 41.6 °C
[2]
  folding enthalpy: -24.4 kcal/mol

## GAGTACGGAAACGTGCTC (((.(((....))).)))
[1]
  Tm: 53.8 °C
[2]
  folding enthalpy: -48.9 kcal/mol

## GAGTATGGAAACATGCTC (((.(((....))).)))
[1]
  Tm: 46.8 °C
[2]
  folding enthalpy: -34.1 kcal/mol

## GAGTCACGAAAGTGTCTC (((.(((....))).)))
[1]
  Tm: 49.8 °C
[2]
  folding enthalpy: -30 kcal/mol

## GAGTCAGCGAAAGCTCTC (((..(((....))))))
[1]
  Tm: 30.1 °C
[2]
  folding enthalpy: -11.8 kcal/mol

## GAGTCAGGAAACTGACCC (.(((((....))))).)
[1]
  Tm: 40.5 °C
[2]
  folding enthalpy: -13.4 kcal/mol

## GAGTCAGGAAACTGACTC (((((((....)))))))
[1]
  Tm: 62.6 °C
[2]
  folding enthalpy: -37 kcal/mol

## GAGTCCGAAAGGACGCTC ((((((....)))..)))
[1]
  Tm: 64.2 °C
[2]
  folding enthalpy: -13.6 kcal/mol

## GAGTCCGAAAGGAGACTC ((((((....)))..)))
[1]
  Tm: 44.9 °C
[2]
  folding enthalpy: -21.9 kcal/mol

## GAGTCCGAAAGGAGCTC ((((((....))).)))
[1]
  Tm: 47.2 °C
[2]
  folding enthalpy: -22 kcal/mol

## GAGTCCGAAAGGATACTC ((((((....)))..)))
[1]
  Tm: 38.6 °C
[2]
  folding enthalpy: -17.9 kcal/mol

## GAGTCCGGAAACGGGCTC (((.(((....))).)))
[1]
  Tm: 63.3 °C
[2]
  folding enthalpy: -33 kcal/mol

## GAGTCGGGAAACCGATTC ((.((((....)))).))
[1]
  Tm: 47.7 °C
[2]
  folding enthalpy: -25 kcal/mol

## GAGTCGGGAAACCGGCTC (((.(((....))).)))
[1]
  Tm: 61.1 °C
[2]
  folding enthalpy: -33.3 kcal/mol

## GAGTCTGGAAACGGACTC (((((.(....).)))))
[1]
  Tm: 52.3 °C
[2]
  folding enthalpy: -40.4 kcal/mol

## GAGTGACGAAAGTCCCTC (((.(((....))).)))
[1]
  Tm: 45.1 °C
[2]
  folding enthalpy: -24.4 kcal/mol

## GAGTGAGGAAACTCATTC ((.((((....)))).))
[1]
  Tm: 38.5 °C
[2]
  folding enthalpy: -23.5 kcal/mol

## GAGTGCGAAAGCAGGCTC ((((((....)))..)))
[1]
  Tm: 48.3 °C
[2]
  folding enthalpy: -16.7 kcal/mol

## GAGTGCGGAAACGCATTC ((.((((....)))).))
[1]
  Tm: 51.9 °C
[2]
  folding enthalpy: -23.8 kcal/mol

## GAGTGGCGAAAGCCTCTC (((.(((....))).)))
[1]
  Tm: 53.6 °C
[2]
  folding enthalpy: -24.2 kcal/mol

## GAGTGTGCGAAAGCACTC (((..(((....))))))
[1]
  Tm: 37.8 °C
[2]
  folding enthalpy: -9.39 kcal/mol

## GAGTGTGGAAACATACTC ((((.((....)).))))
[1]
  Tm: 45.9 °C
[2]
  folding enthalpy: -31.9 kcal/mol

## GAGTTACCGAAAGGTCTC (((..(((....))))))
[1]
  Tm: 29.4 °C
[2]
  folding enthalpy: -16.9 kcal/mol

## GAGTTACGAAAGTATCTC (((.(((....))).)))
[1]
  Tm: 41.4 °C
[2]
  folding enthalpy: -26 kcal/mol

## GAGTTAGGAAACTAGCTC (((.(((....))).)))
[1]
  Tm: 40.4 °C
[2]
  folding enthalpy: -28.9 kcal/mol

## GAGTTAGGAAACTGACTC ((((.((....)).))))
[1]
  Tm: 42.4 °C
[2]
  folding enthalpy: -36.6 kcal/mol

## GAGTTCGAAAGAACTC ((((((....))))))
[1]
  Tm: 66.2 °C
[2]
  folding enthalpy: -38 kcal/mol

## GAGTTCGCGAAAGCGCTC (((..(((....))))))
[1]
  Tm: 25.9 °C
[2]
  folding enthalpy: -6.78 kcal/mol

## GAGTTCGGAAACGAACCC (.(((((....))))).)
[1]
  Tm: 41.5 °C
[2]
  folding enthalpy: -13.3 kcal/mol

## GAGTTCGGAAACGAGTTC ((..(((....)))..))
[1]
  Tm: 30.7 °C
[2]
  folding enthalpy: -9.81 kcal/mol

## GAGTTCGGAAACGGACTC ((((.((....)).))))
[1]
  Tm: 52 °C
[2]
  folding enthalpy: -43.1 kcal/mol

## GAGTTGGGAAACCAGCTC (((.(((....))).)))
[1]
  Tm: 48.9 °C
[2]
  folding enthalpy: -34.7 kcal/mol

## GAGTTGGGAAACTAACTC (((((.(....).)))))
[1]
  Tm: 43.6 °C
[2]
  folding enthalpy: -31 kcal/mol

## GAGTTTCCGAAAGGACTC (((..(((....))))))
[1]
  Tm: 30 °C
[2]
  folding enthalpy: -13.3 kcal/mol

## GAGTTTGGAAACGAACTC (((((.(....).)))))
[1]
  Tm: 47.1 °C
[2]
  folding enthalpy: -36.2 kcal/mol

## GATAAAGAAATTTATC ((((((....))))))
[1]
  Tm: 27.6 °C
[2]
  folding enthalpy: -15.9 kcal/mol

## GATAAAGGAAACTTTGTC ((.((((....)))).))
[1]
  Tm: 32.2 °C
[2]
  folding enthalpy: -14.1 kcal/mol

## GATAAGACGAAAGTCATC (((..(((....))))))
[1]
  Tm: 26.7 °C
[2]
  folding enthalpy: -15.2 kcal/mol

## GATAAGCCGAAAGGCATC (((..(((....))))))
[1]
  Tm: 32 °C
[2]
  folding enthalpy: -9.19 kcal/mol

## GATAATGGAAACATTACC (.(((((....))))).)
[1]
  Tm: 22.6 °C
[2]
  folding enthalpy: -9.26 kcal/mol

## GATACAGGAAACTGCATC (((.(((....))).)))
[1]
  Tm: 33.6 °C
[2]
  folding enthalpy: -28.4 kcal/mol

## GATACCACGAAAGTGATC (((..(((....))))))
[1]
  Tm: 21.2 °C
[2]
  folding enthalpy: -9.05 kcal/mol

## GATACCCGAAAGGGGATC (((.(((....))).)))
[1]
  Tm: 60 °C
[2]
  folding enthalpy: -30.2 kcal/mol
